Test results taken from ChEMBL document CHEMBL3271990, “Ergot alkaloids. New ergolines as selective dopaminergic stimulants” (1978).
The source made the active and inactive calls. The calls are words filed in the database; no cut-off is given here.

Columns and labels:
Rattus norvegicus [1] = assay: Induction of turning toward intact side in OFA rat model with 6-OH-DA-induced unilateral degeneration of nigrostriatal tract at 1 mg/kg, ip; assay type: functional, organism-based; set-up: dose 1 mg/kg
Rattus norvegicus [2] = assay: Induction of stereotypy in OFA rat at 30 mg/kg, ip measured every 30 mins for 2 hrs followed by every 60 mins for 7 hrs; assay type: functional, organism-based; set-up: dose 30 mg/kg
How it was run: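 Male OFA rats (180-250 g), each in its own cylinder with a wire-netting floor, acclimatized 30 min, then dosed. Observed every 30 min for 2 h, then every 60 min up to 7 h total. Six rats per dose. Sniffing, licking and biting scored with the Costall et al. system and summed as total activity per rat over 0-7 h.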

Rattus norvegicus [3] = assay: Inhibition of serum prolactin in sc dosed rat after 4 hrs by RIA; assay type: functional
How it was run: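 Serum prolactin measured by RIA 4 h after sc dosing, expressed as NIH-RP. ED50 calculated from dose-response relationships.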

Rattus norvegicus [4] = assay: Inhibition of ovum implantation in sc dosed inseminated rat; assay type: functional
How it was run: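 Inseminated rats dosed sc. ED value for inhibition of ovum implantation.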

Rattus norvegicus [5] = assay: Induction of stereotypy in OFA rat at 10 mg/kg, sc measured every 30 mins for 2 hrs followed by every 60 mins for 7 hrs; assay type: functional, organism-based; set-up: dose 10 mg/kg
How it was run: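 Male OFA rats (180-250 g), housed singly in cylinders with wire-netting floor, acclimatized 30 min before dosing. Behaviour observed every 30 min for 2 h, then every 60 min up to 7 h total. Stereotypy (sniffing, licking, biting) scored on Costall et al. scale; total score per rat over 0-7 h. Six rats per dose.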

| Structure (SMILES) | Activity (Rattus norvegicus [1]) | Activity (Rattus norvegicus [2]) | ED50 (Rattus norvegicus [3]) | ED50 (Rattus norvegicus [4]) | Activity (Rattus norvegicus [5]) |
| --- | --- | --- | --- | --- | --- |
| CN1C[C@@H](CC#N)C[C@@H]2c3cccc4[nH]cc(c34)C[C@H]21 [DELERGOTRILE] | Active | Active | 0.06 mg/kg | 3 mg/kg |  |
| CC(C)C[C@H]1C(=O)N2CCC[C@H]2[C@]2(O)O[C@](NC(=O)[C@@H]3C=C4c5cccc6[nH]c(Br)c(c56)C[C@H]4N(C)C3)(C(C)C)C(=O)N12 [BROMOCRIPTINE] |  | Active | 0.007 mg/kg | 0.75 mg/kg |  |
| CN1C[C@H](CC#N)C[C@@H]2c3cccc4[nH]c(Cl)c(c34)C[C@H]21 [LERGOTRILE] | Active | Active | 0.08 mg/kg | 2 mg/kg |  |
| CN1C[C@@H](CC#N)C[C@H]2c3cccc4[nH]cc(c34)C[C@H]21 | Active | Active |  |  |  |
| CN1C[C@H](CSc2ccccn2)C=C2c3cccc4[nH]cc(c34)C[C@H]21 [TIOMERGINE] | Active |  | 1.47 mg/kg | 11.5 mg/kg |  |
| CN1C[C@H](CC#N)C[C@@H]2c3cccc4[nH]cc(c34)C[C@H]21 | Active |  | 0.06 mg/kg | 1 mg/kg |  |
| CN1CCc2cccc3c2[C@H]1Cc1ccc(O)c(O)c1-3 |  |  |  |  | Active |
